The nature of series [1]: Inhibition of p70S6K-mediated S6 phosphorylation in human A549 cells after 3 hrs by chemiluminescence assay. In kind it is cell-based. The settings on record: A549, 3 h. In a few lines:
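A549 cells seeded at 7.5 × 10^3/well in DMEM with 10% FBS and 1% non-essential amino acids, grown 48 h at 37 °C, then exposed 3 h to compound ([…], triplicate, 0.2% DMSO). Fixed in formaldehyde, blocked, probed overnight at 4 °C with anti-phospho-S6 (Ser240/244) or anti-total-S6, then HRP secondary; chemiluminescent ELISA read-out.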

Series [2] deals with Ribosomal protein S6 kinase beta-1 (Homo sapiens, UniProt P23443, D18H/T412E). Put plainly: Inhibition of human p70S6K D18H and T412E mutant using RRRLSSLRA as substrate after 3 hrs by luciferase-luciferin-coupled chemiluminescence assay.
Ribosomal protein S6 kinase beta-1, sequence (P23443 whole entry D18H/T412E): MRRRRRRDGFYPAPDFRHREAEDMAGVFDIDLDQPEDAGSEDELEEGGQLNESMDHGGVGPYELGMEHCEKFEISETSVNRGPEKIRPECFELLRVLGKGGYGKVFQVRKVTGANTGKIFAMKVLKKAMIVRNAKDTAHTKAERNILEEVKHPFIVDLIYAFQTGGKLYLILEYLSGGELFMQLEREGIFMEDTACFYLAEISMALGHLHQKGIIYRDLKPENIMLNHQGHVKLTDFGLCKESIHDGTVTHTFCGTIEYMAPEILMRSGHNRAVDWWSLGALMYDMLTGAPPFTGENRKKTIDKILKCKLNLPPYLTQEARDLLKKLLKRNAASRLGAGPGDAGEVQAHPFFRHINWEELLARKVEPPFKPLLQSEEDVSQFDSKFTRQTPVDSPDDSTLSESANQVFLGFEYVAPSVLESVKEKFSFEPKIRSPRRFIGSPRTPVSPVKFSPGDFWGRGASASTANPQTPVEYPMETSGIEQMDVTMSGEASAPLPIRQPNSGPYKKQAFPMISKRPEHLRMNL
Series [3] can be described thus: Clearance in rat at 2.5 mg/kg, iv and 2.5 mg/kg, po. The series is classed as ADME, organism-based. As to conditions: in vivo.
Series [4] in a line: Cmax in rat at 2.5 mg/kg, po. As to conditions: in vivo. Set-up: dose 2.5 mg/kg, route oral. In kind it is ADME, organism-based.
The nature of series [5]: Cmax in rat at 2.5 mg/kg, iv. In kind it is ADME, organism-based. Also noted: dose 2.5 mg/kg, route intravenous. The settings on record: in vivo.
A short description of series [6]: Half life in rat at 2.5 mg/kg, po. In kind it is ADME, organism-based. Also noted: dose 2.5 mg/kg, route oral. As to conditions: in vivo.
Series [7] in a line: Volume of distribution in rat at 2.5 mg/kg, iv and 2.5 mg/kg, po. The series is classed as ADME, organism-based. The settings on record: in vivo.
Series [8] is described as follows: Half life in rat at 2.5 mg/kg, iv. As to conditions: in vivo. The series is classed as ADME, organism-based. Set-up: dose 2.5 mg/kg, route intravenous.
The nature of series [9]: Oral bioavailability in rat at 2.5 mg/kg. In kind it is ADME, organism-based. The settings on record: in vivo.
Series [10] deals with Rattus norvegicus. Kind of series: Dose normalized AUC in rat at 2.5 mg/kg, iv. In kind it is ADME, organism-based. Also noted: dose 2.5 mg/kg, route intravenous. As to conditions: in vivo.
For series [11], the system named is Rattus norvegicus. Kind of series: Dose normalized AUC in rat at 2.5 mg/kg, po. The series is classed as ADME, organism-based. The settings on record: in vivo. Also noted: dose 2.5 mg/kg, route oral.
For series [12], the target named is RAC-beta serine/threonine-protein kinase (Homo sapiens, UniProt P31751). Kind of series: Inhibition of Akt2.
RAC-beta serine/threonine-protein kinase, sequence (P31751 whole entry): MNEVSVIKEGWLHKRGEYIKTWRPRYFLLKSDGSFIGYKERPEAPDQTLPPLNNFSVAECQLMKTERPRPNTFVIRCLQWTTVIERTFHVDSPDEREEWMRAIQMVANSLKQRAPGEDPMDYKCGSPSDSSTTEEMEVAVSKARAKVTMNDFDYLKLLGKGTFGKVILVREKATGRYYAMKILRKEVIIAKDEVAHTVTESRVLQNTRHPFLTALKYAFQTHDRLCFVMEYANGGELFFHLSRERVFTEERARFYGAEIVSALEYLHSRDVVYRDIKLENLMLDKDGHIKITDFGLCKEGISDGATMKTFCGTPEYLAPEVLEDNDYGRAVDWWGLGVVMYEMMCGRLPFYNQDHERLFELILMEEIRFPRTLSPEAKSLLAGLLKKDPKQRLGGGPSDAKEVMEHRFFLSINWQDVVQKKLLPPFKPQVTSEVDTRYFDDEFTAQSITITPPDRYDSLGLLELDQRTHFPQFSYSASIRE
Series [13] deals with Ribosomal protein S6 kinase alpha-3 (Homo sapiens, UniProt P51812). Kind of series: Inhibition of Rsk2.
Ribosomal protein S6 kinase alpha-3, sequence (P51812 whole entry): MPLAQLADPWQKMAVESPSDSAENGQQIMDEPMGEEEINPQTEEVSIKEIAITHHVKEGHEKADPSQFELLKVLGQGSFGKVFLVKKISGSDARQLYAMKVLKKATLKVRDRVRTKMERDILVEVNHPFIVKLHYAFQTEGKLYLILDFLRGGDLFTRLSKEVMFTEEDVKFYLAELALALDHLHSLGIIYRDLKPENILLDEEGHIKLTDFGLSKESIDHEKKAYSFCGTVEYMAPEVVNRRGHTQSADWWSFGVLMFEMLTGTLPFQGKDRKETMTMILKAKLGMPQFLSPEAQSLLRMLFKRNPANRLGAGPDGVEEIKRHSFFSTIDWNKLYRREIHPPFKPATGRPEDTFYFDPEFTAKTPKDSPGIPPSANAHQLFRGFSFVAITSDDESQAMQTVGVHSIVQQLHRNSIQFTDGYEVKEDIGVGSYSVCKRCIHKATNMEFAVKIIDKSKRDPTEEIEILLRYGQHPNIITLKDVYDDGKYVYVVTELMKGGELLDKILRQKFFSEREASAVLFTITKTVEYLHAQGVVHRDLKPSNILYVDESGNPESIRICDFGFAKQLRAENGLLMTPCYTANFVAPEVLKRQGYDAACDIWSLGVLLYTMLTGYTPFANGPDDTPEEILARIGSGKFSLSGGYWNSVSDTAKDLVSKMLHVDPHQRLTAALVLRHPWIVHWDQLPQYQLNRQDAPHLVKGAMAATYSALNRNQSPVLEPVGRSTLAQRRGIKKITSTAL
The nature of series [14]: Inhibition of PKA.
Series [15] addresses Serine/threonine-protein kinase pim-1 (Homo sapiens, UniProt P11309). Kind of series: Inhibition of PIM1.
For series [16], the target named is RAC-alpha serine/threonine-protein kinase (Homo sapiens, UniProt P31749). Kind of series: Inhibition of Akt1.
RAC-alpha serine/threonine-protein kinase, sequence (P31749 whole entry): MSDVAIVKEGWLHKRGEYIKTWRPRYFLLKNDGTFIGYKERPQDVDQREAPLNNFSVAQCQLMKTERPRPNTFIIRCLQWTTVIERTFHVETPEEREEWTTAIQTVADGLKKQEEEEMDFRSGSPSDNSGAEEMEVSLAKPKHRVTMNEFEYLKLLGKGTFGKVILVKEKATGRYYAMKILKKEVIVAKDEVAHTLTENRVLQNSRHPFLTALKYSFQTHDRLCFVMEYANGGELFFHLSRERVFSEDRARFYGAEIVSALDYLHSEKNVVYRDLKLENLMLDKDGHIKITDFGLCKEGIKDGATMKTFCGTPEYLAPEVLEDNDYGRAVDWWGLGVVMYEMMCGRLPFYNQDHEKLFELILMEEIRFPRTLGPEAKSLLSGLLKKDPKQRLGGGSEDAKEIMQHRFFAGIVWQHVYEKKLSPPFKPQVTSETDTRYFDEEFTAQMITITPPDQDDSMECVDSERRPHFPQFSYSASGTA
Series [17] has as its system PC-3. Put plainly: Antitumor activity against human PC3 cells xenografted in mouse assessed as tumor growth inhibition at 100 mg/kg, po bid for 14 days. The series is classed as functional. As to conditions: PC-3, 336 h, read-out: GI. Put shortly: (§1)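 PC3 prostate carcinoma xenografts in mice; compound given orally at 30, 100 or 300 mg/kg twice daily for 14 days; tumor growth inhibition recorded.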

In series [18] the test system is PC-3. Put plainly: Antitumor activity against human PC3 cells xenografted in mouse assessed as tumor growth inhibition compound administered po bid for 14 days. In kind it is functional, organism-based. Put shortly:
as §1

Series [19] concerns PC-3. Kind of series: Antitumor activity against human PC3 cells xenografted in mouse assessed as tumor growth inhibition at 30 mg/kg, po bid for 14 days. In kind it is functional. The settings on record: PC-3, 336 h, read-out: GI. Put shortly:
as §1
In general terms: A xenograft is tissue or cells of one species grown in another, often human tumour cells in immunodeficient mice.

Series [20] deals with Mus musculus. Kind of series: Inhibition of p70S6K-mediated S6 phosphorylation in human PC3 cells xenografted in mouse at 100 mg/kg, po. In kind it is functional. As to conditions: PC-3.
The test system of series [21] is PC-3. Kind of series: Antitumor activity against human PC3 cells xenografted in mouse assessed as tumor growth inhibition at 300 mg/kg, po bid for 14 days. The series is classed as functional. The settings on record: PC-3, 336 h, read-out: GI. In a few lines:
as §1

Serine/threonine-protein kinase pim-1, sequence (P11309 whole entry): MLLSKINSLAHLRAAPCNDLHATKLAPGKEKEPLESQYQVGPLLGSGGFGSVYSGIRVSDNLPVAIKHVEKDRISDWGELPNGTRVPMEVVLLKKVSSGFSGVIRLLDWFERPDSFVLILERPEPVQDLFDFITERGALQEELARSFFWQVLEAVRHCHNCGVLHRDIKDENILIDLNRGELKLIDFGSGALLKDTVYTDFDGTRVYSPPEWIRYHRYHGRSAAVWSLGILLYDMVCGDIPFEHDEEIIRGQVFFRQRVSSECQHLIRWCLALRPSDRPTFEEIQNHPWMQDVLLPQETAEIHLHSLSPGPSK

In general, IC50 refers to the concentration at which inhibition is half-maximal. Consider `CCCc1n[nH]c2ncnc(N3CCN(c4cc(Cl)ccc4C)CC3)c12`, for which the IC50 in series [1] was determined as 0.275 µM; in series [2] it was 0.006 µM.
For `CCc1n[nH]c2ncnc(N3CCN(c4cc(Cl)cc(OCCN(CC)CC)c4C)CC3)c12`, in that order: 0.339 µM and 0.011 µM.
With `Cc1ccc(Cl)cc1N1CCN(c2ncnc3[nH]nc(C(C)C)c23)CC1`, the IC50 is 0.207 µM in series [1] and 0.016 µM in series [2].
For `CCc1n[nH]c2ncnc(N3CCN(c4cc(Cl)cc(OCCN(C)C)c4C)CC3)c12`, the IC50 came out at 0.143 µM in [1] and 0.006 µM in series [2].
As a reminder, the Cmax is the maximum level reached in the sampled fluid or tissue. In general, half-life refers to how long it takes for the measured level to halve. A word on the bioavailability: it is dose-corrected exposure relative to a reference, in per cent. The low end stands for poor availability, the high end for good availability. In turn, `CCc1n[nH]c2ncnc(N3CCN(c4cc(Cl)ccc4C)CC3)c12` showed a clearance in [3] of 25.8 mL/min/kg. The values for the IC50 in series [1] and in series [2] were 0.15 µM and 0.006 µM, respectively. Further, the values for the Cmax in series [4] and in series [5] were 30 nM and 6290 nM, respectively. The half-life in [6] was 1.4 h; in series [8], 7.1 h. Also, the Vd in series [7] stood at 6.3 L/kg. The same compound had a bioavailability in series [9] of 2%. The AUC/dose came out at 1.74 µM·kg·h/mg in [10] and 0.02 µM·kg·h/mg in series [11].
On to `CCc1n[nH]c2ncnc(N3CCN(c4cc(Cl)cc(OCCN5CCCC5)c4C)CC3)c12`, for which the IC50 in [1] turned out to be 0.243 µM; in series [2], 0.005 µM.
As to `CCc1n[nH]c2ncnc(N3CCN(c4cc(Cl)cc(NCCN(CC)CC)c4C)CC3)c12`, the IC50 came to 0.184 µM in series [1] and 0.003 µM in [2].
In the case of `Cc1c(NCCN(C)C)cc(Cl)cc1N1CCN(c2ncnc3[nH]nc(Br)c23)CC1`, the IC50 in series [1] is 0.043 µM; in [12] it was 0.311 µM; in [13] it was 0.248 µM; in series [14], 0.025 µM; in [15] it was less than 0.5 µM; in series [16], 0.053 µM. Further, the IC50 in series [2] came to 0.002 µM.
The compound `Clc1cccc(N2CCN(c3ncnc4[nH]ncc34)CC2)c1` returned an IC50 in [2] of 0.107 µM.
`Clc1cccc(N2CCN(c3ncnc4[nH]ccc34)CC2)c1`: the IC50 in series [2] turned out to be 0.162 µM.
With `CCc1n[nH]c2ncnc(N3CCN(c4cc(Cl)cc(NCCN5CCCC5)c4C)CC3)c12`, the IC50 in series [1] is 0.08 µM; in series [2] it was 0.003 µM.
In [2], `Nc1ncnc(N2CCN(c3cccc(Cl)c3)CC2)c1[N+](=O)[O-]` returned a 50% inhibitory concentration (IC50) of 0.085 µM. In other words, the double-digit nanomolar range.
As for `Cc1ccc(Cl)cc1N1CCN(c2ncnc3[nH]ncc23)CC1`, the IC50 in [1] came out at 1.13 µM; in series [2], 0.013 µM.
With `Cc1nc(N2CCN(c3cc(Cl)ccc3C)CC2)c2cn[nH]c2n1`, the IC50 in series [2] was greater than 2 µM.
Regarding `Nc1cc(N2CCN(c3cccc(Cl)c3)CC2)ncn1`, the IC50 in series [2] was greater than 2 µM.
Consider `CCc1n[nH]c2ncnc(N3CCN(c4cc(Cl)cc(CCCN(CC)CC)c4C)CC3)c12`, for which the IC50 in series [1] worked out at 0.211 µM; in series [2] it was 0.003 µM.
With `Cc1c(NCCN(C)C)cc(Cl)cc1N1CCN(c2ncnc3[nH]nc(C(F)(F)F)c23)CC1`, the IC50 in [1] amounted to 0.05 µM; in [12], 0.477 µM; in series [13] it was 0.024 µM; in [14], 0.006 µM; in series [16], 0.074 µM; in series [2], 0.004 µM.
Regarding `Cc1ccc(Cl)cc1N1CCN(c2ncnc(N)c2[N+](=O)[O-])CC1`, in [2], the IC50 is 0.003 µM.
As to `Cc1c(N)ncnc1N1CCN(c2cccc(Cl)c2)CC1`, the IC50 in series [2] is greater than 2 µM.
Take `Cc1ccc(Cl)cc1N1CCN(c2ncnc3[nH]nc(C)c23)CC1`: the IC50 stood at 0.5 µM in series [1] and 0.009 µM in series [2].
`CCc1n[nH]c2ncnc(N3CCN(c4cc(Cl)cc(CCCN5CCCC5)c4C)CC3)c12`: the IC50 in series [1] worked out at 0.152 µM; in [2], 0.002 µM.
Take `Cc1ccc(Cl)cc1N1CCN(c2ncnc3[nH]nc(Br)c23)CC1`: the results for the IC50 in series [1] and in [2] were 0.086 µM and 0.007 µM, respectively.
Regarding `Cc1ccc(Cl)cc1N1CCN(c2ncnc3[nH]nc(C(F)(F)F)c23)CC1`, the half-inhibitory concentration (IC50) in series [1] worked out at 0.041 µM; in series [2], 0.029 µM.
Consider `Clc1cccc(N2CCN(c3[nH]cnc4ncnc3-4)CC2)c1`, for which inhibition in series [2] was half-maximal at 0.196 µM (IC50). That is a sub-micromolar value.
In series [3], `CCc1n[nH]c2ncnc(N3CCN(c4cc(Cl)cc(NCCN(C)C)c4C)CC3)c12` gave a clearance of 17.4 mL/min/kg. For the same compound, the results for the inhibition in vivo at 100 mg/kg in series [17] and in series [20] were 49% and greater than 60%, respectively. Moreover, the IC50 worked out at 0.045 µM in series [1]; 3.02 µM in [12]; 0.068 µM in [13]; 0.042 µM in [14]; 0.371 µM in series [16]; 0.002 µM in series [2]. Besides, the Cmax in series [4] amounted to 150 nM; in series [5], 1470 nM. Also, in series [18], the “growth inhibition (GI)” value was “Dose-dependent effect”. The inhibition in vivo at 30 mg/kg in [19] came to 21%. Besides, the half-life in [6] is 3.3 h; in series [8], 2.9 h. In addition, the Vd in series [7] turned out to be 3.7 L/kg. The compound further displayed a bioavailability in series [9] of 23%. In addition, in series [21], the inhibition in vivo at 300 mg/kg was determined as 69%. The AUC/dose in series [10] turned out to be 1.72 µM·kg·h/mg; in series [11], 0.45 µM·kg·h/mg.

(Values after ChEMBL document CHEMBL2010702, “Design and evaluation of a series of pyrazolopyrimidines as p70S6K inhibitors” (Bioorg Med Chem Lett, 2012).)
